Results from publication PMC8562596 (Biochemistry, 2016).
Values joined by “and” are separate entries in the source; they are usually repeats but may differ in a detail not shown here. Equal values may be shown once. Read-outs that look alike come from different tables or passages of the source. Marks after values point to notes of the source that are not given here. Non-standard residues stand in square brackets, D forms with d. Residues, ends and D or L forms follow the SMILES beside them. 2Nal = N[C@@H](Cc1ccc2ccccc2c1)C(=O)O

Columns and labels:
[1] = test system: HeLa cells; assay: Apparent endosomal escape efficiency; assay type: cell-based; settings: for Apparent Endosomal Escape (γ, %): γ=(MFI^NF/MFI^Rho) of CPP over that of CPP 1 ×100%, 5 μM, 2 h
Method in brief: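 HeLa cells were seeded at 1.5 × 10^5 per well and grown overnight, then given 5 μM peptide for 2 h at 37 °C in medium. Separate peptide preparations were labelled with pH-sensitive naphthofluorescein or with rhodamine B through a miniPEG linker. Cells were DPBS-washed, trypsinised, pelleted and resuspended in DPBS for flow cytometry. NF used 633-nm excitation (APC channel) and Rho used 561-nm excitation (PE channel). γ is the NF/Rho mean-fluorescence ratio normalised to the reference peptide.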

[2] = Calcein release from LUVs; settings: 20 μM peptide (Triton X-100 at 1%), over a 30-min period; Triton X-100 = 100%
Method in brief: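 Large unilamellar vesicles with a lipid composition mimicking the late endosomal membrane were loaded with the small-molecule dye calcein. They were then exposed to the cyclic peptide, and release of calcein from the vesicles was followed.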

[3] = determined by fluorescence correlation spectroscopy; ref [42]; cited from earlier work
[4] = test system: HeLa cells; settings: Rho-labeled, relative to CPP 1 (100%), ref [40]; cited from earlier work
[5] = test system: HeLa cells; settings: NF-labeled, relative to CPP 1 (100%), ref [40]; cited from earlier work
[6] = test system: HeLa cells; settings: relative to CPP 1 (100%); ref [40]; cited from earlier work
[7] = test system: HeLa cells; assay: Cytosolic entry of R9^NF in presence of unlabeled CPP, flow cytometry; assay type: cell-based; settings: 5 μM unlabeled CPP
Method in brief: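 HeLa cells seeded at 1.5 × 10^5 per well, grown overnight, then exposed to naphthofluorescein-labeled R9 with or without 5 μM unlabeled cyclic CPP for 2 h in culture medium. Cells were washed twice with DPBS, detached with 0.25% trypsin, pelleted at 250G for 5 min, washed, resuspended in DPBS and read by flow cytometry for cytosolic NF fluorescence.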

[8] = test system: HeLa cells; assay: Cellular uptake of FITC-labeled peptides, flow cytometry; assay type: cell-based; settings: 9 vs cFΦR4, 11 vs 6, 12 vs 7, 5 μM, 2 h
Method in brief: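 Peptides carried an extra lysine on the Gln side chain, FITC-labelled at that lysine. HeLa cells were seeded at 1.5 × 10^5 per well, grown overnight and given 5 μM peptide for 2 h in culture medium. Cells were DPBS-washed twice, trypsin-detached, pelleted at 250G for 5 min, washed and resuspended in DPBS. Flow cytometry used 488-nm excitation and the FITC channel.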

[9] = test system: HeLa cells; assay: Uptake of Rho-labeled CPPs under ATP depletion or at 4 °C, flow cytometry; assay type: cell-based
[10] = mouse, in vivo

N=C(N)NCCC[C@@H]1NC(=O)[C@H](CCCNC(=N)N)NC(=O)[C@H](CCCNC(=N)N)NC(=O)[C@H](Cc2ccc3ccccc3c2)NC(=O)[C@H](Cc2ccccc2)NC(=O)[C@H](CCC(N)=O)NC(=O)[C@H](CCCNC(=N)N)NC1=O [CPP 1, cyclo(FΦRRRRQ)] (cyclo(F[2Nal]RRRRQ))
Apparent Endosomal Escape (γ, %) [1]: 100%

RRRRRRRRR [R9, nonaarginine]
Apparent Endosomal Escape (γ, %) [1]: 40 ± 5%
Calcein dye release from LUVs [2]: 1%
Cytosolic Delivery Efficiency (%) [3]: 4.4%

Triton X-100
Calcein dye release from LUVs [2]: 100%

YGRKKRRQRRR [Tat]
Total Cellular Uptake (MFI^Rho, %) [4]: 43 ± 3 ^b %
Cytosolic Entry (MFI^NF, %) [5]: 9.9 ± 1.7 ^b %
Apparent Endosomal Escape (γ, %) [6]: 23 ± 4 ^b %
Cytosolic Delivery Efficiency (%) [3]: 2.0% and 2.0 ^c %

cyclo(FfΦRrRrQ) [CPP 12]
Endosomal escape efficiency, fold relative to cFΦR4 [1]: 4.0 fold
Apparent Endosomal Escape (γ, %) [1]: 402 ± 48%
Effect on the cytosolic entry of R9^NF [7]: minimal effect

cyclo(fΦRrRrQ) [CPP 9]
CPP activity (FITC uptake), fold more active than stereoisomer [8]: 6 fold
Endosomal escape efficiency, fold relative to cFΦR4 [1]: 2.0 fold
Apparent Endosomal Escape (γ, %) [1]: 202 ± 20%
Decrease of total cellular uptake efficiency by energy depletion ([9]; ATP depletion with sodium azide and 2-deoxyglucose): ~ 80%
Reduction of cellular entry at 4 °C ([9]; incubation at 4 °C): ≥ 95%
oral bioavailability [10]: demonstrated oral bioavailability

penetratin
Calcein dye release from LUVs [2]: 23%
